Series [1] relates to Influenza A virus. As to the kind of experiment: Antiviral activity against Influenza A virus H1N1. Format: functional, organism-based.
Series [2] relates to Sindbis virus. As to the kind of experiment: Antiviral activity against Sindbis virus. It counts as functional, organism-based.
The subject of series [3] is Human alphaherpesvirus 1. Put plainly: Antiviral activity against Human herpesvirus 1. Format: functional, organism-based. The procedure, abridged:
(§1)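 Confluent HEL, Vero, HeLa or MDCK monolayers (cell type per virus not specified) were inoculated with 100 CCID50 of virus, with a range of compound concentrations. Strains were HSV-1 KOS and TK− ACV-resistant KOS, HSV-2 Lyons and G, and HCMV AD-169 and Davis. Cytopathicity or plaques were scored once complete in untreated infected controls.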

The subject of series [4] is Feline coronavirus. Put plainly: Antiviral activity against Feline coronavirus. Format: functional, organism-based.
For series [5], the system named is Vaccinia virus. Put plainly: Antiviral activity against Vaccinia virus. Format: functional, organism-based. Particulars: Orthopoxvirus vaccinia.
Series [6] deals with Influenza B virus. Put plainly: Antiviral activity against influenza B virus. Format: functional, organism-based.
Series [7] has as its system Human respirovirus 3. As to the kind of experiment: Antiviral activity against Parainfluenza virus 3. Format: functional, organism-based.
For series [8], the system named is Mammalian orthoreovirus 1. As to the kind of experiment: Antiviral activity against Reovirus 1. Format: functional, organism-based.
For series [9], the system named is Human alphaherpesvirus 3. Put plainly: Antiviral activity against Varicella zoster virus. Format: functional, organism-based. Put shortly: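 VZV strain Oka and the TK− strain 07-1 were inoculated at 20 PFU onto confluent cell monolayers in the presence of varying compound concentrations. Plaque formation was recorded once complete in untreated infected controls.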

A short description of series [10]: Selectivity index, ratio of CC50 for human MT4 cells to EC50 for HIV1 3B infected in human MT4 cells. It counts as toxicity, cell-based. The settings on record: MT4 cells (uninfected for CC50; HIV-1 3B infected for EC50).
Series [11] has as its system Vesicular stomatitis virus. Put plainly: Antiviral activity against Vesicular stomatitis virus. Format: functional, organism-based.
For series [12], the system named is Influenza A virus. Put plainly: Antiviral activity against Influenza A virus H3N2. It counts as functional, organism-based.
For series [13], the system named is Human immunodeficiency virus 1. As to the kind of experiment: Antiviral activity against HIV1 3B infected in human MT4 cells assessed as inhibition of virus-induced cytopathic effect after 4 days by MTT assay. Format: functional, organism-based. The settings on record: Human immunodeficiency virus 1, 3B, MT4, 96 h. Put shortly:
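HIV-1 in MT-4 cells at 1 × 10^5 cells/ml, infected at MOI 0.02 (virus stock titrated as CCID50), then plated immediately onto varying compound concentrations. After 4 days at 37 °C, viable cells counted by MTT.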
In general terms: Protection from cytopathic effect is a common read-out in antiviral testing.

Series [14] deals with Punta Toro virus. Put plainly: Antiviral activity against Punta Toro virus. It counts as functional, organism-based.
The test system of series [15] is Coxsackievirus B4. Put plainly: Antiviral activity against Coxsackievirus B4. Format: functional, organism-based.
The target of series [16] is Human immunodeficiency virus type 1 reverse transcriptase (Human immunodeficiency virus 1, UniProt Q72547). As to the kind of experiment: Non-competitive inhibition of wild type HIV1 reverse transcriptase p66/p51 after 30 mins by liquid scintillation counting.
Series [17] concerns Respiratory syncytial virus. As to the kind of experiment: Antiviral activity against Respiratory syncytial virus. It counts as functional, organism-based.
Series [18] deals with MT4. Put plainly: Cytotoxicity against human MT4 cells after 4 days by MTT assay. It counts as cell-based. The settings on record: mt4, 96 h. In general terms: Formazan colour is commonly taken as a measure of viable cells.
The subject of series [19] is Human alphaherpesvirus 2. Put plainly: Antiviral activity against Human herpesvirus 2. It counts as functional, organism-based. The procedure, abridged:
as §1

Active and inactive are the calls of the source. The calls are words filed in the database; no cut-off is given here.

The values that follow come from ChEMBL document CHEMBL2331304, “N1,N3-disubstituted uracils as nonnucleoside inhibitors of HIV-1 reverse transcriptase” (Bioorg Med Chem, 2013).

One may read the EC50 as the concentration giving half of the maximal effect. As usually defined, the Ki is the dissociation constant of the complex between target and ligand, obtained from inhibition or displacement. The low end stands for tighter binding, the high end for weaker binding. What is called CC50 is the concentration at which the toxic effect on the cells reaches its halfway point. Low values mean harm at low concentration, high ones better tolerance by the cells. Consider `O=c1ccn(CCOc2ccc(F)cc2)c(=O)n1Cc1ccccc1`, for which the result in series [1], in [2], in series [3], in [4], in series [5] and in series [6] was inactive. Also, the result in series [7], in series [8], in series [9], in series [11], in [12] and in [14] was inactive. In addition, the result in series [15], in series [17] and in series [19] was inactive. The selectivity ratio in series [10] came to 6.9. Moreover, the EC50 in [13] is 27 µM. In addition, affinity in series [16] was put at a Ki of 71 µM. Further, in [18], the CC50 was 187 µM.

Turning to `Cc1ccc(OCCn2ccc(=O)n(Cc3cccc(C)c3)c2=O)cc1`, the result in series [1], in [2], in series [3], in series [4], in series [5] and in series [6] was inactive. In addition, the outcome in series [7], in series [8], in series [9], in series [11], in series [12] and in [14] was inactive. Moreover, the result in series [15], in [17] and in series [19] was inactive. In addition, the selectivity ratio in series [10] was not below 11. Also, the EC50 in series [13] was determined as 3.4 µM. In addition, the Ki in series [16] was found to be 6.6 µM. This compound also displayed a CC50 in [18] not below 38 µM.

On to `N#Cc1ccc(OCCn2ccc(=O)n(Cc3ccccc3)c2=O)cc1`, for which the result in series [1], in series [2], in series [3], in [4], in [5] and in series [6] was inactive. Besides, the result in [7], in [8], in [9], in series [11], in series [12] and in series [14] was inactive. Also, the result in series [15], in [17] and in series [19] was inactive. In series [10], the selectivity ratio worked out at 3.9. Also, in series [13], the EC50 is 43 µM. The compound also gave a Ki in [16] of 51 µM. This compound displayed a CC50 in [18] of 166 µM.

As for `Cc1ccc(OCCn2ccc(=O)n(Cc3ccccc3)c2=O)cc1`, the outcome in series [1], in series [2], in [3], in series [4], in [5] and in series [6] was inactive. Moreover, the outcome in series [7], in [8], in series [9], in [11], in [12] and in series [14] was inactive. The result in series [15], in series [17] and in [19] was inactive. Besides, in series [10], the selectivity ratio was 17. The EC50 in [13] is 11 µM. In addition, the Ki in series [16] is 52 µM. Further, half-maximal cytotoxicity in [18] (CC50) was put at 187 µM.

For `Cc1cccc(OCCn2ccc(=O)n(Cc3ccccc3)c2=O)c1`, the result in series [1], in series [2], in series [3], in [4], in series [5] and in [6] was inactive. Also, the result in series [7], in series [8], in series [9], in [11], in [12] and in [14] was inactive. Moreover, the outcome in [15], in series [17] and in [19] was inactive. Further, in [10], the selectivity ratio is 6.7. Moreover, the EC50 in series [13] was 31 µM. Also, the Ki in [16] was more than 100 µM. Besides, the CC50 in [18] was determined as 207 µM.

On to `Cc1ccc(OCCn2ccc(=O)n(Cc3cc(C)ccc3C)c2=O)cc1`, for which the result in series [1], in [2], in [3], in [4], in series [5] and in series [6] was inactive. Moreover, the outcome in series [7], in series [8], in series [9], in series [11], in series [12] and in [14] was inactive. Further, the outcome in [15], in [17] and in series [19] was inactive. Besides, the selectivity ratio in series [10] is more than 66. Further, the EC50 in series [13] is 5.2 µM. In [16], this compound registered a Ki of 10 µM. Moreover, in series [18], the CC50 is more than 343 µM.

Take `O=c1ccn(C/C=C/c2ccccc2)c(=O)n1Cc1ccccc1`: the outcome in [1], in [2], in series [3], in series [4], in [5] and in [6] was inactive. The outcome in [7], in series [8], in [9], in [11], in series [12] and in series [14] was inactive. Besides, the outcome in [15], in [17] and in series [19] was inactive. Besides, the selectivity ratio in series [10] came out at 20. For the same compound, the EC50 in series [13] was found to be 7.85 µM. This compound displayed a Ki in series [16] of 29 µM. The same compound yielded a 50% cytotoxic concentration (CC50) in series [18] of 160 µM.

As for `Cc1cc(C)cc(OCCn2ccc(=O)n(Cc3ccccc3)c2=O)c1`, the outcome in [1], in series [2], in series [3], in [4], in series [5] and in series [6] was inactive. Also, the outcome in series [7], in series [8], in series [9], in [11], in series [12] and in series [14] was inactive. Also, the result in [15], in [17] and in series [19] was inactive. Besides, the EC50 in series [13] was more than 46 µM. Besides, the Ki in series [16] is more than 100 µM. In series [18], half-maximal cytotoxicity (CC50) was put at 46 µM.

With `Cc1ccc(OCCn2ccc(=O)n(Cc3ccccc3C)c2=O)cc1`, the outcome in series [1], in series [2], in [3], in series [4], in [5] and in [6] was inactive. Also, the outcome in [7], in series [8], in series [9], in series [11], in [12] and in series [14] was inactive. In addition, the result in series [15], in series [17] and in series [19] was inactive. Also, in series [13], the EC50 was more than 46 µM. This compound displayed a Ki in [16] of more than 100 µM. Besides, the CC50 in series [18] stood at 46 µM.
